Measurements taken from ChEMBL document CHEMBL3085659, “Synthesis, antiproliferative and apoptosis-inducing activity of thiazolo[5,4-d]pyrimidines” (Eur J Med Chem, 2013).
Active and inactive are the calls of the source. The rule behind the calls is not given here.

Legend:
HL-60 [1] = experiment: Induction of apoptosis in human HL60 cells assessed as cleavage of PARP1 after 24 hrs by Western blot analysis; format: functional, cell-based
Method in brief: (§1)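 Cells treated 24 h (HL-60 at 5, 20, 30 µM; A549 at 1, 3, 10 µM); RIPA lysates, 70 µg protein resolved by SDS-PAGE, transferred to PVDF, blocked in 5% milk, probed for PARP-1 and procaspase-3 with HRP secondaries, ECL detection.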

HL-60 [2] = experiment: Antiproliferative activity against human HL60 cells after 48 hrs by SRB assay; format: functional, cell-based; conditions: HL-60, 48 h
HL-60 [3] = experiment: Antiproliferative activity against human HL60 cells assessed as growth inhibition at 10 uM after 48 hrs by SRB assay; format: functional; conditions: HL-60, 48 h, read-out: GI
HL-60 [4] = experiment: Induction of apoptosis in human HL60 cells at 5 uM after 24 hrs using propidium iodide staining by flow cytometry (reference value: 5%); format: functional
HL-60 [5] = experiment: Cell cycle arrest in human HL60 cells assessed as accumulation at G1 phase at 5 uM after 24 hrs using propidium iodide staining by flow cytometry (reference value: 40%); format: functional
PC-3 [6] = experiment: Antiproliferative activity against human PC3 cells after 48 hrs by SRB assay; format: functional, cell-based; conditions: PC-3, 48 h
HL-60 [7] = experiment: Induction of apoptosis in human HL60 cells at 20 uM after 24 hrs using propidium iodide staining by flow cytometry (reference value: 5%); format: functional
PC-3 [8] = experiment: Antiproliferative activity against human PC3 cells assessed as growth inhibition at 10 uM after 48 hrs by SRB assay; format: functional; conditions: PC-3, 48 h, read-out: GI
HL-60 [9] = experiment: Cell cycle arrest in human HL60 cells assessed as accumulation at S phase at 20 uM after 24 hrs using propidium iodide staining by flow cytometry (reference value: 50%); format: functional
HL-60 [10] = experiment: Cell cycle arrest in human HL60 cells assessed as accumulation at G1 phase at 20 uM after 24 hrs using propidium iodide staining by flow cytometry (reference value: 40%); format: functional
HL-60 [11] = experiment: Cell cycle arrest in human HL60 cells assessed as accumulation at S phase at 30 uM after 24 hrs using propidium iodide staining by flow cytometry (reference value: 50%); format: functional
HL-60 [12] = experiment: Induction of apoptosis in human HL60 cells assessed as loss of mitochondrial potential at 20 uM after 24 hrs using rhodamine-123 staining by flow cytometric analysis (reference value: 2%); format: functional
HL-60 [13] = experiment: Induction of apoptosis in human HL60 cells assessed as loss of mitochondrial potential at 5 uM after 24 hrs using rhodamine-123 staining by flow cytometric analysis (reference value: 2%); format: functional
HL-60 [14] = experiment: Induction of apoptosis in human HL60 cells assessed as reduction of procaspase-3 expression after 24 hrs by Western blot analysis; format: functional, cell-based; method in brief: as §1
HL-60 [15] = experiment: Cell cycle arrest in human HL60 cells assessed as accumulation at G2 phase at 30 uM after 24 hrs using propidium iodide staining by flow cytometry (reference value: 10%); format: functional
T47D [16] = experiment: Antiproliferative activity against human T47D cells assessed as growth inhibition at 10 uM after 48 hrs by SRB assay; format: functional; conditions: read-out: GI
HL-60 [17] = experiment: Cell cycle arrest in human HL60 cells assessed as accumulation at G2 phase at 5 uM after 24 hrs using propidium iodide staining by flow cytometry (reference value: 10%); format: functional
A549 [18] = experiment: Antiproliferative activity against human A549 cells after 48 hrs by SRB assay; format: functional, cell-based; conditions: A549, 48 h
[19] = Antiproliferative activity against human NCI-H322 cells assessed as growth inhibition at 10 uM after 48 hrs by SRB assay; format: functional; conditions: NCI-H322, 48 h, read-out: GI
HL-60 [20] = experiment: Induction of apoptosis in human HL60 cells assessed as morphological changes at 5 to 30 uM after 24 hrs using DAPI staining by fluorescence microscopic analysis; format: functional, cell-based
Method in brief: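 HL-60 treated 24 h at indicated concentrations, then methanol-fixed, DAPI-stained and examined by fluorescence microscopy for cellular and nuclear apoptotic morphology, following the A549 protocol.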

HL-60 [21] = experiment: Cell cycle arrest in human HL60 cells assessed as accumulation at G2 phase at 20 uM after 24 hrs using propidium iodide staining by flow cytometry (reference value: 10%); format: functional
HL-60 [22] = experiment: Induction of apoptosis in human HL60 cells at 30 uM after 24 hrs using propidium iodide staining by flow cytometry (reference value: 5%); format: functional
A-431 = experiment: Antiproliferative activity against human A431 cells assessed as growth inhibition at 10 uM after 48 hrs by SRB assay; format: functional; conditions: A-431, 48 h, read-out: GI
T47D [23] = experiment: Antiproliferative activity against human T47D cells after 48 hrs by SRB assay; format: functional, cell-based
HL-60 [24] = experiment: Induction of apoptosis in human HL60 cells assessed as loss of mitochondrial potential at 30 uM after 24 hrs using rhodamine-123 staining by flow cytometric analysis (reference value: 2%); format: functional
T98G = experiment: Antiproliferative activity against human T98G cells assessed as growth inhibition at 10 uM after 48 hrs by SRB assay; format: functional; conditions: read-out: GI
HL-60 [25] = experiment: Cell cycle arrest in human HL60 cells assessed as accumulation at G1 phase at 30 uM after 24 hrs using propidium iodide staining by flow cytometry (reference value: 40%); format: functional
HL-60 [26] = experiment: Cell cycle arrest in human HL60 cells assessed as accumulation at S phase at 5 uM after 24 hrs using propidium iodide staining by flow cytometry (reference value: 50%); format: functional
A549 [27] = experiment: Antiproliferative activity against human A549 cells assessed as growth inhibition at 10 uM after 48 hrs by SRB assay; format: functional; conditions: A549, 48 h, read-out: GI
[28] = Antiproliferative activity against human MIAPaCa2 cells after 48 hrs by SRB assay; format: functional, cell-based; conditions: MIA PaCa-2, 48 h
[29] = Antiproliferative activity against human MIAPaCa2 cells assessed as growth inhibition at 10 uM after 48 hrs by SRB assay; format: functional; conditions: MIA PaCa-2, 48 h, read-out: GI

**Q.** Which Activity (HL-60 [1]) does the source give for `c1ccc(Nc2nc3c(N4CCOCC4)ncnc3s2)cc1` here?
**A.** Dose-dependent effect

**Q.** What about the IC50 (HL-60 [2]) of the same compound?
**A.** 8 µM

**Q.** And the inhibition of growth at 10 µM (HL-60 [3])?
**A.** 59%

**Q.** What about the Activity (HL-60 [4]) of the same compound?
**A.** 9%

**Q.** What about the Activity (HL-60 [5]) of the same compound?
**A.** 43%

**Q.** What about the IC50 (PC-3 [6]) of the same compound?
**A.** 17 µM

**Q.** And the Activity (HL-60 [7])?
**A.** 12%

**Q.** And the inhibition of growth at 10 µM (PC-3 [8])?
**A.** 45%

**Q.** And the Activity (HL-60 [9])?
**A.** 42%

**Q.** And the Activity (HL-60 [10])?
**A.** 51%

**Q.** And the Activity (HL-60 [11])?
**A.** 54%

**Q.** And the Activity (HL-60 [12])?
**A.** 16%

**Q.** What about the Activity (HL-60 [13]) of the same compound?
**A.** 9%

**Q.** What about the Activity (HL-60 [14]) of the same compound?
**A.** Dose-dependent effect

**Q.** What about the Activity (HL-60 [15]) of the same compound?
**A.** 5%

**Q.** And the inhibition of growth at 10 µM (T47D [16])?
**A.** 12%

**Q.** And the Activity (HL-60 [17])?
**A.** 12%

**Q.** And the IC50 (A549 [18])?
**A.** 13 µM

**Q.** What about the inhibition of growth at 10 µM [19] of the same compound?
**A.** 7%

**Q.** What about the Activity (HL-60 [20]) of the same compound?
**A.** Active

**Q.** And the Activity (HL-60 [21])?
**A.** 7%

**Q.** And the Activity (HL-60 [22])?
**A.** 24%

**Q.** What about the inhibition of growth at 10 µM (A-431) of the same compound?
**A.** 4%

**Q.** And the IC50 (T47D [23])?
**A.** 59 µM

**Q.** What about the Activity (HL-60 [24]) of the same compound?
**A.** 26%

**Q.** What about the inhibition of growth at 10 µM (T98G) of the same compound?
**A.** 26%

**Q.** What about the Activity (HL-60 [25]) of the same compound?
**A.** 41%

**Q.** And the Activity (HL-60 [26])?
**A.** 45%

**Q.** What about the inhibition of growth at 10 µM (A549 [27]) of the same compound?
**A.** 38%

**Q.** And the IC50 [28]?
**A.** 54 µM

**Q.** What about the inhibition of growth at 10 µM [29] of the same compound?
**A.** 12%
